Experimental data taken from ChEMBL document CHEMBL1154956, “Stereospecific synthesis of oximes and oxime ethers of 3-azabicycles: A SAR study towards antimicrobial agents” (2010).
Values after ≈ are worked out from the molar mass of the structure shown.

Experiments:
Format in all cases: functional
Pseudomonas aeruginosa = test: Antibacterial activity against Pseudomonas aeruginosa by NCCLS broth microdilution method
Bacillus subtilis = test: Antibacterial activity against Bacillus subtilis by NCCLS broth microdilution method
Staphylococcus aureus = test: Antibacterial activity against Staphylococcus aureus by NCCLS broth microdilution method
Cryptococcus neoformans = test: Antifungal activity against Cryptococcus neoformans by NCCLS broth microdilution method
How it was run: (§1)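 MIC90 was taken as the lowest concentration that inhibited 90% of pathogen growth after incubation, reported in μg/mL. Broth dilution followed the NCCLS reference standards: M27-A for yeasts and the proposed standard for conidium-forming filamentous fungi. Fluconazole was the reference drug.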

Aspergillus niger = test: Antifungal activity against Aspergillus niger by NCCLS broth microdilution method; how it was run: as §1
Candida albicans = test: Antifungal activity against Candida albicans by NCCLS broth microdilution method; how it was run: as §1
Klebsiella pneumoniae = test: Antibacterial activity against Klebsiella pneumoniae by NCCLS broth microdilution method
Candida parapsilosis = test: Antifungal activity against Candida parapsilosis by NCCLS broth microdilution method; how it was run: as §1
[1] = Pseudomonas aeruginosa, read-out: MIC90
[2] = Bacillus subtilis, read-out: MIC90
[3] = Staphylococcus aureus, read-out: MIC90
[4] = Cryptococcus neoformans, read-out: MIC90
[5] = Aspergillus niger, read-out: MIC90
[6] = Candida albicans, read-out: MIC90
[7] = Klebsiella pneumoniae, read-out: MIC90
[8] = Lodderomyces parapsilosis, read-out: MIC90

SMILES	MIC90 (Pseudomonas aeruginosa; [1]) [µg/mL]	MIC90 (Bacillus subtilis; [2]) [µg/mL]	MIC90 (Staphylococcus aureus; [3]) [µg/mL]	MIC90 (Cryptococcus neoformans; [4]) [µg/mL]	MIC90 (Aspergillus niger; [5]) [µg/mL]	MIC90 (Candida albicans; [6]) [µg/mL]	MIC90 (Klebsiella pneumoniae; [7]) [µg/mL]	MIC90 (Candida parapsilosis; [8]) [µg/mL]	MIC90 (Pseudomonas aeruginosa) [µg/mL]	MIC90 (Bacillus subtilis) [µg/mL]	MIC90 (Staphylococcus aureus) [µg/mL]	MIC90 (Cryptococcus neoformans) [µg/mL]	MIC90 (Aspergillus niger) [µg/mL]	MIC90 (Candida albicans) [µg/mL]	MIC90 (Klebsiella pneumoniae) [µg/mL]	MIC90 (Candida parapsilosis) [µg/mL]
CO/N=C1\C2CCCC1(C)C(c1ccccc1)NC2c1ccccc1 (configuration not stated)	> 128	> 128	64 (≈ 191 µM)	> 128	> 128	128 (≈ 383 µM)	128 (≈ 383 µM)	> 128								
CO/N=C1\C2CCCC1(C)C(c1cccc(OC)c1)NC2c1cccc(OC)c1 (configuration not stated)	> 128	64 (≈ 162 µM)	32 (≈ 81.1 µM)	128 (≈ 324 µM)	> 128	> 128	128 (≈ 324 µM)	64 (≈ 162 µM)								
COc1ccc(C2NC(c3ccc(OC)cc3)C3(C)CCCC2/C3=N\O)cc1 (configuration not stated)	> 128	128 (≈ 336 µM)	32 (≈ 84.1 µM)	> 128	128 (≈ 336 µM)	128 (≈ 336 µM)	64 (≈ 168 µM)	> 128								
CON=C1C2CC(C)CC1C(c1ccc(Cl)cc1)NC2c1ccc(Cl)cc1 (configuration not stated)	32 (≈ 79.3 µM)	16 (≈ 39.7 µM)	16 (≈ 39.7 µM)	16 (≈ 39.7 µM)	64 (≈ 159 µM)	32 (≈ 79.3 µM)	8 (≈ 19.8 µM)	16 (≈ 39.7 µM)								
CO/N=C1\C2CCCC1(C)C(c1ccc(C)cc1)NC2c1ccc(C)cc1 (configuration not stated)	128 (≈ 353 µM)	32 (≈ 88.3 µM)	64 (≈ 177 µM)	64 (≈ 177 µM)	32 (≈ 88.3 µM)	128 (≈ 353 µM)	64 (≈ 177 µM)	> 128								
CO/N=C1\C2CCCC1(C)C(c1ccccc1F)NC2c1ccccc1F (configuration not stated)	8 (≈ 21.6 µM)	16 (≈ 43.2 µM)	4 (≈ 10.8 µM)	8 (≈ 21.6 µM)	16 (≈ 43.2 µM)	4 (≈ 10.8 µM)	4 (≈ 10.8 µM)	8 (≈ 21.6 µM)								

Continued, values first:

MIC90 (Pseudomonas aeruginosa; [1]) [µg/mL]	MIC90 (Bacillus subtilis; [2]) [µg/mL]	MIC90 (Staphylococcus aureus; [3]) [µg/mL]	MIC90 (Cryptococcus neoformans; [4]) [µg/mL]	MIC90 (Aspergillus niger; [5]) [µg/mL]	MIC90 (Candida albicans; [6]) [µg/mL]	MIC90 (Klebsiella pneumoniae; [7]) [µg/mL]	MIC90 (Candida parapsilosis; [8]) [µg/mL]	MIC90 (Pseudomonas aeruginosa) [µg/mL]	MIC90 (Bacillus subtilis) [µg/mL]	MIC90 (Staphylococcus aureus) [µg/mL]	MIC90 (Cryptococcus neoformans) [µg/mL]	MIC90 (Aspergillus niger) [µg/mL]	MIC90 (Candida albicans) [µg/mL]	MIC90 (Klebsiella pneumoniae) [µg/mL]	MIC90 (Candida parapsilosis) [µg/mL]	SMILES
128 (≈ 359 µM)	128 (≈ 359 µM)	64 (≈ 180 µM)	> 128	128 (≈ 359 µM)	32 (≈ 89.8 µM)	32 (≈ 89.8 µM)	64 (≈ 180 µM)									CC12CCCC(/C1=N\O)C(c1cccc(F)c1)NC2c1cccc(F)c1 (configuration not stated)
								>128	64 (≈ 164 µM)	16 (≈ 41.1 µM)	64 (≈ 164 µM)	32 (≈ 82.2 µM)	4 (≈ 10.3 µM)	32 (≈ 82.2 µM)	16 (≈ 41.1 µM)	CC1CC2C(=NO)C(C1)C(c1ccccc1Cl)NC2c1ccccc1Cl (stereo in doubt; 52b)
								128 (≈ 359 µM)	32 (≈ 89.8 µM)	32 (≈ 89.8 µM)	16 (≈ 44.9 µM)	4 (≈ 11.2 µM)	16 (≈ 44.9 µM)	64 (≈ 180 µM)	32 (≈ 89.8 µM)	CC1CC2C(=NO)C(C1)C(c1ccccc1F)NC2c1ccccc1F (stereo in doubt; 49b)
								32 (≈ 86.4 µM)	8 (≈ 21.6 µM)	16 (≈ 43.2 µM)	4 (≈ 10.8 µM)	2 (≈ 5.4 µM)	2 (≈ 5.4 µM)	16 (≈ 43.2 µM)	2 (≈ 5.4 µM)	CON=C1C2CC(C)CC1C(c1ccccc1F)NC2c1ccccc1F (stereo in doubt; 55b)
128 (≈ 317 µM)	64 (≈ 159 µM)	32 (≈ 79.3 µM)	32 (≈ 79.3 µM)	32 (≈ 79.3 µM)	16 (≈ 39.7 µM)	32 (≈ 79.3 µM)	8 (≈ 19.8 µM)									CON=C1C2CC(C)CC1C(c1cccc(Cl)c1)NC2c1cccc(Cl)c1 (configuration not stated)
64 (≈ 180 µM)	128 (≈ 359 µM)	32 (≈ 89.8 µM)	> 128	64 (≈ 180 µM)	128 (≈ 359 µM)	32 (≈ 89.8 µM)	64 (≈ 180 µM)									CC1CC2C(=NO)C(C1)C(c1cccc(F)c1)NC2c1cccc(F)c1 (stereo in doubt; 50a)
32 (≈ 82.2 µM)	32 (≈ 82.2 µM)	32 (≈ 82.2 µM)	64 (≈ 164 µM)	32 (≈ 82.2 µM)	64 (≈ 164 µM)	16 (≈ 41.1 µM)	64 (≈ 164 µM)									CC1CC2C(=NO)C(C1)C(c1ccc(Cl)cc1)NC2c1ccc(Cl)cc1 (configuration not stated)
	4 (≈ 10.8 µM)							8 (≈ 21.6 µM)		2 (≈ 5.4 µM)	16 (≈ 43.2 µM)	16 (≈ 43.2 µM)	8 (≈ 21.6 µM)	2 (≈ 5.4 µM)	32 (≈ 86.4 µM)	CON=C1C2CC(C)CC1C(c1ccccc1F)NC2c1ccccc1F (stereo in doubt; 55a)
